# Reference: ChEMBL document CHEMBL4033799, “Stable and Long-Lasting, Novel Bicyclic Peptide Plasma Kallikrein Inhibitors for the Treatment of Diabetic Macular Edema” (J Med Chem, 2018)
# *1 amine or outer side, *2 acyl side, *3 side chain or, on linkers, in order; H or OH if unused. Where a SMILES comes first, the peptide text is derived from it. Bridges are numbered along the chain shown (N, C = ends). Roman numbers before positions name the chains, in order. [ ]: non-standard residue; d: D form. ξ: configuration not given here. X1 = CC(=O)N[C@@H](CSCc1cc(C[*:1])cc(C[*:2])c1)C(=O)O; TBMB = c1c(C[*:1])cc(C[*:3])cc1C[*:2]; hArg = N=C(N)NCCCC[C@H](N)C(=O)O; ξAze = O=C(O)C1CCN1
# Assays:
# [1] = target: (UniProt A0A8D1M4K5); experiment: Inhibition of pig plasma kallikrein using fluorogenic H-Pro-Phe-Arg-AMC peptide as substrate preincubated for 15 mins followed by substrate addition measured by fluorescence-based assay; parameters: species or system Sus scrofa; details: read-out: Ki(app)
# [2] = target: Plasma kallikrein (Homo sapiens, UniProt P03952); experiment: Inhibition of human plasma kallikrein using fluorogenic H-Pro-Phe-Arg-AMC peptide as substrate preincubated for 15 mins followed by substrate addition measured by fluorescence-based assay; details: read-out: Ki(app)
# [3] = target: Plasma kallikrein (Rattus norvegicus, UniProt P14272); experiment: Inhibition of recombinant Sprague-Dawley rat plasma kallikrein using fluorogenic H-Pro-Phe-Arg-AMC peptide as substrate preincubated for 15 mins followed by substrate addition measured by fluorescence-based assay; details: read-out: Ki(app)
# [4] = Inhibition of rabbit plasma kallikrein using fluorogenic H-Pro-Phe-Arg-AMC peptide as substrate preincubated for 15 mins followed by substrate addition measured by fluorescence-based assay; parameters: species or system Oryctolagus cuniculus; details: read-out: Ki(app)
# In short: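 Assays ran at 25 °C in 50 mM Tris-HCl, 250 mM NaCl, 1.5 μM BSA, pH 7.5. PKal (nominal 1–2 nM) was preincubated 15 min with serially diluted peptide. […] Human PKal was purified from plasma; rat PKal was made in-house or bought; other species were purified in-house from kaolin-activated plasma.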
# [5] = system: Plasma; experiment: (§1) Drug level in human plasma treated with (3S,6S,9R,12S,15S,18S,21S,24S,27R)-15-((1H-imidazol-5-yl)methyl)-1-((S)-1-((S)-2-((S)-2-((R)-2-acetamido-3-mercaptopropanamido)-3-hydroxypropanamido)-3-(1H-indol-3-yl)propanoyl)pyrrolidin-2-yl)-18-(3-amino-3-oxopropyl)-21-(carboxymethyl)-6-(3-guanidinopropyl)-12,24-diisobutyl-9,27-bis(mercaptomethyl)-3-methyl-1,4,7,10,13,16,19,22,25-nonaoxo-2,5,8,11,14,17,20,23,26-nonaazaoctacosan-28-oic acid at 50 uM after 18 hrs by MALDI-TOF analysis; type: ADME, cell-free
# In short: (§2)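 Peptide from a 1 mM DMSO stock was diluted to 50 μM in citrated mouse, rat or human plasma and incubated at 37 °C for up to 2 days. Samples taken at time points were quenched in 1:1 acetonitrile/methanol and centrifuged. The supernatant was mixed with ammonium bicarbonate in acetonitrile/water, and parent peptide and metabolites were detected by MALDI-TOF.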
# [6] = system: Plasma; experiment: as §1, with “rat” for “human”; type: ADME, cell-free; in short: as §2
# [7] = Aqueous solubility of the compound in buffer; type: physicochemical
# Sequence of Plasma kallikrein (Homo sapiens, UniProt P03952) (P03952 20-390 limits assumed): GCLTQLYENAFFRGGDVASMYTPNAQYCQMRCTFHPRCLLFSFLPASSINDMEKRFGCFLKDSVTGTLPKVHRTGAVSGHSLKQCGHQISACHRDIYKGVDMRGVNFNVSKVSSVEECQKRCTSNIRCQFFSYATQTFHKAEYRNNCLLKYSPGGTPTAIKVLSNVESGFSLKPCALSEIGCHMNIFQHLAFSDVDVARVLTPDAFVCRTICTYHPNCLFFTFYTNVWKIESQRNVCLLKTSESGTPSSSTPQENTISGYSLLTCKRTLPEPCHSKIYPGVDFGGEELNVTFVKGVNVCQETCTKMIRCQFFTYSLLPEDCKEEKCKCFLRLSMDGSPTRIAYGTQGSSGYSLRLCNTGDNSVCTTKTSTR
# Sequence of Plasma kallikrein (Homo sapiens, UniProt P03952) (P03952 391-638 limits assumed): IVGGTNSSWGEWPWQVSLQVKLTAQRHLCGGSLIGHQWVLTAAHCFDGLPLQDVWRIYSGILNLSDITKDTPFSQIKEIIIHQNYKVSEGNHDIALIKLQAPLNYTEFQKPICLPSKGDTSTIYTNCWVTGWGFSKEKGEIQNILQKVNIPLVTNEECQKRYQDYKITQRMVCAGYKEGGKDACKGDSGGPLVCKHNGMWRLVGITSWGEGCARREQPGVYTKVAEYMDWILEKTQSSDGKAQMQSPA
# Sequence of Plasma kallikrein (Rattus norvegicus, UniProt P14272) (P14272 20-390 limits assumed): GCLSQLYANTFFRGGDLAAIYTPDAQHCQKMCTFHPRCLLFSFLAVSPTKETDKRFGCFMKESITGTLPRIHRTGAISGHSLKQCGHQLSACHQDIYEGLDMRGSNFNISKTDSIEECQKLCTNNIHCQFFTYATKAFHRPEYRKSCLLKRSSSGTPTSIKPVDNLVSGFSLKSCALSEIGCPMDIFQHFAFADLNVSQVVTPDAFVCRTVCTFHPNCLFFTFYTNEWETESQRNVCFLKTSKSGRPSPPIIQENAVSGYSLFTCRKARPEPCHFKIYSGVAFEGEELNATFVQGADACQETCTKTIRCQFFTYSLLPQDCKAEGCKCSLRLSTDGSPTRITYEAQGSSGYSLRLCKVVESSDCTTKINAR
# Sequence of Plasma kallikrein (Rattus norvegicus, UniProt P14272) (P14272 391-638 limits assumed): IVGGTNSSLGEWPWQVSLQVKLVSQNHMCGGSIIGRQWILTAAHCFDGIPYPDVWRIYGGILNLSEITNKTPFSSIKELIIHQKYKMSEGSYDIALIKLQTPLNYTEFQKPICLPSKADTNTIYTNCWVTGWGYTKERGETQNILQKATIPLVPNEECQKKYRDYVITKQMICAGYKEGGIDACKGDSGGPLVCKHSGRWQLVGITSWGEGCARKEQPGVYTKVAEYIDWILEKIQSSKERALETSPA
smiles,measurement,setting,value
CC(=O)N[C@H]1CSCc2cc3cc(c2)CSC[C@H](NC(=O)[C@H](CCCNC(=N)N)NC(=O)[C@H](Cc2ccc(O)cc2)NC(=O)[C@@H]2CCCN2C(=O)[C@H](Cc2ccccc2)NC(=O)[C@H](CO)NC1=O)C(=O)N[C@@H](CC(C)C)C(=O)N[C@@H](Cc1cnc[nH]1)C(=O)N[C@@H](CCC(N)=O)C(=O)N[C@@H](CC(=O)O)C(=O)N[C@@H](CC(C)C)C(=O)N[C@H](C(=O)O)CSC3 (Ac-CSFPYRCLHQDLC-OH; linker 1-7-13 via TBMB),Ki,[1],22 nM
same,Ki,[2],0.39 nM
same,Ki,[3],11 nM
same,Ki,[4],84 nM
CC(C)C[C@@H]1NC(=O)[C@H](CC(=O)O)NC(=O)[C@H](CCC(N)=O)NC(=O)[C@H](Cc2cnc[nH]2)NC(=O)[C@H](CC(C)C)NC(=O)[C@@H]2CSCc3cc(cc(c3)CSC[C@@H](C(=O)N[C@@H](C)C(=O)O)NC1=O)CSC[C@H](NC(=O)[C@H](C)N)C(=O)N[C@@H](CO)C(=O)N[C@@H](Cc1c[nH]c3ccccc13)C(=O)N1CCC[C@H]1C(=O)N[C@@H](C)C(=O)N[C@@H](CCCNC(=N)N)C(=O)N2 (H-ACSWPARCLHQDLCA-OH; linker 2-8-14 via TBMB),Ki,[2],0.07 nM
same,Ki,[3],0.9 nM
CC[C@H](C)[C@@H]1NC(=O)[C@H](CC(=O)O)NC(=O)[C@@H]2CCCN2C(=O)[C@H](Cc2ccc(O)cc2)NC(=O)[C@H](Cc2ccc(O)cc2)NC(=O)[C@H](C(C)C)NC(=O)[C@@H]2CSCc3cc(cc(c3)CSC[C@@H](C(=O)N[C@@H](C)C(=O)O)NC1=O)CSC[C@H](NC(=O)[C@H](C)N)C(=O)N[C@@H](CC(N)=O)C(=O)N[C@@H](CC(N)=O)C(=O)N[C@@H](Cc1ccccc1)C(=O)N1CCC[C@H]1C(=O)N[C@@H](Cc1ccccc1)C(=O)N[C@@H](CCCNC(=N)N)C(=O)N2 (H-ACNNFPFRCVYYPDICA-OH; linker 2-9-16 via TBMB),Ki,[2],0.44 nM
CC(=O)N[C@@H](CSCc1cc2cc(c1)CSC[C@H](N)C(=O)N[C@@H](CC(C)C)C(=O)N[C@@H](Cc1cnc[nH]1)C(=O)N[C@@H](CCC(N)=O)C(=O)N[C@@H](CC(=O)O)C(=O)N[C@@H](CC(C)C)C(=O)N[C@H](C(=O)O)CSC2)C(=O)N[C@@H](CO)C(=O)N[C@@H](Cc1c[nH]c2ccccc12)C(=O)N1CCC[C@H]1C(=O)N[C@@H](C)C(=O)O (I: H-CLHQDLC-OH / II: Ac-CSWPA-OH; linker I:1-I:7-II:1 via TBMB),Drug metabolism,[5],Metabolite_Detected
CC(=O)N[C@@H](CSCc1cc2cc(c1)CSC[C@H](N)C(=O)N[C@@H](CC(C)C)C(=O)N[C@@H](Cc1cnc[nH]1)C(=O)N[C@@H](CCC(N)=O)C(=O)N[C@@H](CC(=O)O)C(=O)N[C@@H](CC(C)C)C(=O)N[C@H](C(=O)O)CSC2)C(=O)O (H-CLHQDLC-OH; linker 1-7 via X1),Drug metabolism,[5],Metabolite_Detected
CC(=O)N[C@H]1CSCc2cc3cc(c2)CSC[C@H](NC(=O)[C@H](CCCNC(=N)N)NC(=O)[C@H](C)NC(=O)C2CCN2C(=O)[C@H](Cc2c[nH]c4ccccc24)NC(=O)[C@H](CO)NC1=O)C(=O)N[C@@H](CC(C)C)C(=O)N[C@@H](Cc1cnc[nH]1)C(=O)N[C@@H](CCC(N)=O)C(=O)N[C@@H](CC(=O)O)C(=O)N[C@@H](CC(C)C)C(=O)N[C@H](C(=O)O)CSC3 (stereo partly drawn) (Ac-CSW[ξAze]ARCLHQDLC-OH; linker 1-7-13 via TBMB),Ki,[2],0.06 nM
CC(=O)N[C@H]1CSCc2cc(cc(CSC[C@H](NC(=O)[C@H](CC(C)C)NC(=O)[C@@H](N)CC(=O)O)C(=O)O)c2)CSC[C@@H](C(=O)O)NC(=O)[C@H](CCCNC(=N)N)NC(=O)[C@H](C)NC(=O)[C@@H]2CCCN2C(=O)[C@H](Cc2c[nH]c3ccccc23)NC(=O)[C@H](CO)NC1=O,Drug metabolism,[6],Metabolite_Detected
CC(=O)N[C@H]1CSCc2cc(cc(CSC[C@H](NC(=O)[C@H](CC(C)C)NC(=O)[C@H](CC(=O)O)NC(=O)[C@H](CCC(N)=O)NC(=O)[C@@H](N)Cc3cnc[nH]3)C(=O)O)c2)CSC[C@@H](C(=O)O)NC(=O)[C@H](CCCNC(=N)N)NC(=O)[C@H](C)NC(=O)[C@@H]2CCCN2C(=O)[C@H](Cc2c[nH]c3ccccc23)NC(=O)[C@H](CO)NC1=O (I: Ac-CSWPARC-OH / II: H-HQDLC-OH; linker I:1-I:7-II:5 via TBMB),Drug metabolism,[6],Metabolite_Detected
CC(=O)N[C@H]1CSCc2cc3cc(c2)CSC[C@H](NC(=O)[C@H](CCCCNC(=N)N)NC(=O)[C@H](Cc2ccc(O)cc2)NC(=O)C2CCN2C(=O)[C@H](Cc2ccccc2)NC(=O)[C@H](CO)NC1=O)C(=O)N[C@@H](CC(C)C)C(=O)N[C@@H](Cc1cnc[nH]1)C(=O)N[C@@H](CCC(N)=O)C(=O)N[C@@H](CC(=O)O)C(=O)N[C@@H](CC(C)C)C(=O)N[C@H](C(=O)O)CSC3 (stereo partly drawn) (Ac-CSF[ξAze]Y[hArg]CLHQDLC-OH; linker 1-7-13 via TBMB),Ki,[2],0.21 nM
CC(=O)N[C@H]1CSCc2cc(CSC[C@H](NC(=O)[C@H](CC(C)C)NC(=O)[C@@H](N)CC(=O)O)C(=O)O)cc(c2)CSC[C@@H](C(=O)N[C@@H](CC(C)C)C(=O)O)NC(=O)[C@H](CCCNC(=N)N)NC(=O)[C@H](C)NC(=O)[C@@H]2CCCN2C(=O)[C@H](Cc2c[nH]c3ccccc23)NC(=O)[C@H](CO)NC1=O,Drug metabolism,[6],Metabolite_Detected
CC(=O)N[C@H]1CSCc2cc3cc(c2)CSC[C@H](NC(=O)[C@H](CCCNC(=N)N)NC(=O)[C@H](Cc2ccc(O)cc2)NC(=O)[C@@H]2CCCN2C(=O)[C@H](Cc2ccccc2)NC(=O)[C@H](CO)NC1=O)C(=O)N[C@@H](C)CN[C@@H](Cc1cnc[nH]1)C(=O)N[C@@H](CCC(N)=O)C(=O)N[C@@H](CC(=O)O)C(=O)N[C@@H](CC(C)C)C(=O)N[C@H](C(=O)O)CSC3,Ki,[2],1.3 nM
CC(=O)N[C@H]1CSCc2cc3cc(c2)CSC[C@H](NC(=O)[C@H](CCCCNC(=N)N)NC(=O)[C@H](C)NC(=O)C2CCN2C(=O)[C@H](Cc2c[nH]c4ccccc24)NC(=O)[C@H](CO)NC1=O)C(=O)N[C@@H](CC(C)C)C(=O)N[C@@H](Cc1cnc[nH]1)C(=O)N[C@@H](CCC(N)=O)C(=O)N[C@@H](CC(=O)O)C(=O)N[C@@H](CC(C)C)C(=O)N[C@H](C(=O)O)CSC3 (stereo partly drawn) (Ac-CSW[ξAze]A[hArg]CLHQDLC-OH; linker 1-7-13 via TBMB),Ki,[2],0.14 nM
CC[C@H](C)[C@@H]1NC(=O)[C@H](CC(=O)O)NC(=O)[C@@H]2CCCN2C(=O)[C@H](Cc2ccc(O)cc2)NC(=O)[C@H](Cc2ccc(O)cc2)NC(=O)[C@H](C(C)C)NC(=O)[C@@H]2CSCc3cc(cc(c3)CSC[C@@H](C(=O)N[C@@H](C)C(=O)O)NC1=O)CSC[C@H](NC(=O)[C@H](C)N)C(=O)N[C@@H](CO)C(=O)N[C@@H](Cc1ccccc1)C(=O)N1CCC[C@H]1C(=O)N[C@@H](Cc1ccc(O)cc1)C(=O)N[C@@H](CCCNC(=N)N)C(=O)N2 (H-ACSFPYRCVYYPDICA-OH; linker 2-8-15 via TBMB),solubility,[7],Insoluble
CC(=O)N[C@@H](CSCc1cc2cc(c1)CSC[C@H](N)C(=O)N[C@@H](CC(C)C)C(=O)N[C@@H](Cc1cnc[nH]1)C(=O)N[C@@H](CCC(N)=O)C(=O)N[C@@H](CC(=O)O)C(=O)N[C@@H](CC(C)C)C(=O)N[C@H](C(=O)O)CSC2)C(=O)N[C@@H](CO)C(=O)O,Drug metabolism,[5],Metabolite_Detected
